Measured values collected from several papers.
Protocols differ between the studies behind these lines.
Organism: Escherichia coli
Read-out: microbial growth

Structure (SMILES) | assay | system | setting | MIC
O=[N+]([O-])c1ccc(-c2nc3cc(Cl)ccc3[nH]2)o1 | broth dilution | ATTC25922 |  | 8 µg/mL
CC1=NN(CNc2ccccc2[N+](=O)[O-])C(=O)C1=NNn1c(-c2ccccc2)nc2ccccc2c1=O | broth dilution |  | 24 h | 50.4 µM
C[C@@H](O)[C@H]1C(=O)N2C(C(=O)O)=C(S[C@@H]3CN[C@H](C(=O)N(C)C)C3)[C@H](C)[C@H]12 | broth dilution | ATCC25922 |  | ≤ 0.125 µg/mL
CC1=NN(CNc2ccc(Cl)cc2)C(=O)C1=NNn1c(-c2ccccc2)nc2ccccc2c1=O | broth dilution |  | 24 h | 51.5 µM
CCCCCCCCCCCC(=O)Oc1c(C)c(O)c(C(=O)/C=C/c2ccccc2)c(OC)c1C | broth dilution | ATCC25922 |  | 5000 µg/mL
COc1cc(C(=O)Nc2ccc(C(=O)N[C@@H](CC(N)=O)C(=O)Nc3ccc(C(=O)Nc4ccc(C(=O)Nc5ccc(C(=O)O)cc5)c(O)c4OC(C)C)cc3)cc2)ccc1C#N |  | DSM1116 |  | < 0.03 µg/mL
N=C(N)c1ccc(OCc2cc(COc3ccc(C(=N)N)cc3)cc(-c3ccccc3)c2)cc1 | broth dilution | ATCC25922 |  | 100 µg/mL
CCCCCCC/C=C/C(=O)N1C(=O)/C(=C(/C)O)C(=O)C1CCC(=O)O (centres unmarked) |  | K12, K12 |  | > 200 µg/mL
Cc1ccc(C)n1-c1ccc(-c2n[nH]c(=S)[nH]2)cc1 | broth dilution | ATCC10536 | 18 h | 8 µg/mL
CCCCCCC#Cc1cncc(-c2nnc(SCc3ccc(Cl)cc3)n2C2CC2)c1 |  |  |  | ≥ 20 µg/mL
COc1c(C)c(O)c(C)c(O)c1C(=O)/C=C/c1ccccc1 | broth dilution | ATCC25922 |  | 1250 µg/mL
CC1(C)S[C@@H]2[C@H](NC(=O)[C@H](N)c3ccccc3)C(=O)N2[C@H]1C(=O)O | broth dilution | ATCC25922 |  | 8 µg/mL
CC(=O)Nc1ncc([N+](=O)[O-])s1 |  |  |  | < 50 µM
Cc1ccc2nc(-c3ccccc3O)[nH]c2c1 | broth dilution | ATCC25922 |  | 128 µg/mL
N=C(N)c1ccc(OCCC(CCOc2ccc(C(=N)N)cc2)c2ccccc2)cc1 (centres unmarked) | broth dilution | W3110 |  | 200 µg/mL
CC(C)Oc1c(NC(=O)c2ccc(NC(=O)[C@H](CC(N)=O)NC(=O)c3ccc(NC(=O)c4cc(=O)c(O)c[nH]4)cc3)cc2)ccc(C(=O)Nc2ccc(C(=O)O)cc2)c1O |  | DSM1116 |  | > 64 µg/mL
CCCCC(=O)N1C(=O)/C(=C(/C)O)C(=O)C1CC(C)C (centres unmarked) |  | K12, K12 |  | > 200 µg/mL
O=C(Cc1cc(O)c(O)c(O)c1)NCCCCCCCC[P+](c1ccccc1)(c1ccccc1)c1ccccc1.[Br-] | broth dilution | ATCC25922 | 18 h | > 32 µg/mL
CC(=O)Nc1ccc(C(=O)Nc2ccc(C(=O)N[C@@H](CC(N)=O)C(=O)Nc3ccc(C(=O)Nc4ccc(C(=O)Nc5ccc(C(=O)O)cc5)c(O)c4OC(C)C)cc3)cc2)cc1 |  | DSM1116 |  | 16 µg/mL
CC1=NN(CNc2ccc(O)cc2)C(=O)C1=NNn1c(-c2ccccc2)nc2ccccc2c1=O | broth dilution |  | 24 h | 107 µM
N=C(N)c1ccc(OCc2cccc(COc3ccc(C(=N)N)cc3)c2)cc1 | broth dilution | W3110 |  | 100 µg/mL
CCCCCCC#Cc1cncc(-c2nnc(SCc3ccc(Cl)cc3)n2C)c1 |  |  |  | ≥ 20 µg/mL
CC(C)Oc1c(NC(=O)c2ccc(NC(=O)[C@H](CC(N)=O)NC(=O)c3ccc(C#Cc4ccc(C#N)cc4)cc3)cc2)ccc(C(=O)Nc2ccc(C(=O)O)cc2)c1O |  | DSM1116 |  | 0.06 µg/mL
c1ccc2c(-c3nc4ccccc4[nH]3)c3ccccc3cc2c1 | broth dilution | ATCC25922 |  | 64 µg/mL
CCCCCCC/C=C/C(=O)N1C(=O)/C(=C(/C)O)C(=O)C1Cc1ccc(O)cc1 (centres unmarked) |  | K12, K12 |  | > 200 µg/mL
Cc1ccc(C)n1-c1ccc(-c2nnc(-c3ccc(Br)cc3)[nH]2)cc1 | broth dilution | ATCC10536 | 18 h | 125 µg/mL
N=C(N)c1cccc(OCc2ccc(COc3cccc(C(=N)N)c3)cc2)c1 |  | BW25113 |  | > 200 µg/mL

Structure (SMILES) | assay | system | setting | MIC
NC1CCc2c1[nH]c1ccc(Cl)c(Cl)c21 (centres unmarked) | broth dilution | ATCC25922 |  | 16 µg/mL
Cc1c(CN(C)C(=O)/C=C/c2cnc3c(c2)CC(NC(=O)OC(C)(C)C)C(=O)N3)oc2ccccc12 (centres unmarked) | broth dilution | MG1655 | clinical isolate | > 32 µg/mL
O=C(CCCCCCCCCC[P+](c1ccccc1)(c1ccccc1)c1ccccc1)Nc1cc(O)c(O)c(O)c1.[Br-] | broth dilution | ATCC25922 | 18 h | > 32 µg/mL
N=C(N)c1ccc(OCc2cc(Br)cc(COc3ccc(C(=N)N)cc3)c2)cc1 | broth dilution | ATCC25922 |  | 100 µg/mL
Clc1ccc(-c2nc3ccccc3n2Cc2ccccc2)cc1Cl | broth dilution | ATCC25922 |  | 64 µg/mL
C[C@@H](O)[C@H]1C(=O)N2C(C(=O)O)=C(S[C@@H]3CN[C@H](C(=O)N(C)C)C3)[C@H](C)[C@H]12 | broth dilution |  | 24 h | 0.0312 µg/mL
COc1c(C)c(OC)c(C(=O)/C=C/c2ccccc2)c(OC)c1C | broth dilution | ATCC25922 |  | 5000 µg/mL
N=C(N)c1cccc(OCCCCCOc2cccc(C(=N)N)c2)c1 | broth dilution | BW25113 |  | > 200 µg/mL
Cc1ccc2nc(-c3ccc(Cl)cc3)n(Cc3ccccc3Cl)c2c1 | broth dilution | ATCC25922 |  | 64 µg/mL
O=C(O)c1cn(C2CC2)c2cc(N3CCNCC3)c(F)cc2c1=O |  |  |  | 1.6 µg/mL
Cc1cc(C(=O)Nc2ccc(C(=O)N[C@@H](CC(N)=O)C(=O)Nc3ccc(C(=O)Nc4ccc(C(=O)Nc5ccc(C(=O)O)cc5)c(O)c4OC(C)C)cc3)cc2)ccc1C#N |  | DSM1116 |  | 0.5 µg/mL
N=C(N)c1ccc(OCc2ccc(-c3ccccc3)cc2COc2ccc(C(=N)N)cc2)cc1 | broth dilution | ATCC25922 |  | 200 µg/mL
Cc1ccc(C)n1-c1ccc(-c2nnc(-c3ccc(N(C)C)cc3)[nH]2)cc1 | broth dilution | ATCC10536 | 18 h | 250 µg/mL
Cc1cccc(NCc2ccc(Oc3ccccn3)cc2)c1 |  |  |  | > 50 µg/mL
Cc1ccc2nc(-c3ccc(Cl)cc3Cl)[nH]c2c1 | broth dilution | ATCC25922 |  | 64 µg/mL
O=C(CCCCCCCC[P+](c1ccccc1)(c1ccccc1)c1ccccc1)Nc1ccc(O)c(O)c1.[Br-] | broth dilution | ATCC25922 | 18 h | > 32 µg/mL
C/C(=C\c1ccc(C#N)cc1)C(=O)Nc1ccc(C(=O)N[C@@H](CC(N)=O)C(=O)Nc2ccc(C(=O)Nc3ccc(C(=O)Nc4ccc(C(=O)O)cc4)c(O)c3OC(C)C)cc2)cc1 |  | DSM1116 |  | 0.125 µg/mL
Cc1ccc2nc(-c3ccc(N(C)C)cc3)[nH]c2c1 | broth dilution | ATCC25922 |  | 64 µg/mL
CCCCCCC/C=C/C(=O)N1C(=O)/C(=C(\O)C2CCNCC2)C(=O)C1CC(C)C (centres unmarked) |  | K12, K12 |  | 25 µg/mL
Brc1ccc(NCc2ccc(Oc3ccccn3)cc2)cc1 |  |  |  | > 25 µg/mL
C/C(=C\c1ccc(O)cc1)C(=O)Nc1ccc(C(=O)N[C@@H](CC(N)=O)C(=O)Nc2ccc(C(=O)Nc3ccc(C(=O)Nc4ccc(C(=O)O)cc4)c(O)c3OC(C)C)cc2)cc1 |  | DSM1116 |  | 0.25 µg/mL
N=C(N)c1ccc(OCCCCCCCCCOc2ccc(C(=N)N)cc2)cc1 |  | BW25113 |  | 50 µg/mL
COc1cccc(-c2nc3ccc(C)cc3[nH]2)c1 | broth dilution | ATCC25922 |  | 128 µg/mL
CNc1cccc2cc(C(=O)NCc3ccc(C(=O)O)cc3)c(=O)[nH]c12 | broth dilution | ATCC25922 |  | > 64 µg/mL
Cc1ccc2nc(-c3ccc(F)cc3)n(Cc3ccccc3)c2c1 | broth dilution | ATCC25922 |  | 128 µg/mL
CC(C)Oc1c(NC(=O)c2ccc(NC(=O)[C@H](CC(N)=O)NC(=O)c3ccc(NC(=O)c4ccc(N)cc4)cc3)cc2)ccc(C(=O)Nc2ccc(C(=O)O)cc2)c1O |  | DSM1116 |  | 2 µg/mL
